Source: ChEMBL document CHEMBL3232807, “Genomics-guided discovery of endophenazines from Kitasatospora sp. HKI 714” (2014)
In brackets after ≈: the same amount, converted by molar mass.

How the values were obtained:
Type in all cases: functional
Staphylococcus aureus = assay: Antimicrobial activity against methicillin-resistant Staphylococcus aureus SG 511 by broth dilution method
Outline: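 MIC was determined by broth dilution following NCCLS guidelines, using S. aureus SG 511 (MRSA).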

[1] = system: Mycolicibacterium fortuitum; assay: Antimicrobial activity against Mycobacterium fortuitum IMET 10667 by broth dilution method
Outline: (§1)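 MIC was determined by broth dilution following the NCCLS standard method.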

Mycolicibacterium aurum = assay: Antimicrobial activity against Mycobacterium aurum SB 66 by broth dilution method; outline: as §1
Mycolicibacterium vaccae = assay: Antimicrobial activity against Mycobacterium vaccae IMET 10670 by broth dilution method; outline: as §1
[2] = system: Mycolicibacterium smegmatis; assay: Antimicrobial activity against Mycobacterium smegmatis SG 987 by broth dilution method; outline: as §1
[3] = system: Mycobacterium avium complex sp.; assay: Antimicrobial activity against Mycobacterium avium complex by BACTEC radiometric assay
[4] = system: Mycobacterium tuberculosis; assay: Antimicrobial activity against Mycobacterium tuberculosis by BACTEC radiometric assay

| SMILES | MIC (Staphylococcus aureus) | MIC [1] | MIC (Mycolicibacterium aurum) | MIC (Mycolicibacterium vaccae) | MIC [2] | MIC [3] | MIC [4] |
| --- | --- | --- | --- | --- | --- | --- | --- |
| O=C(O)c1cccc2c1Nc1ccccc1N2C(=O)CO | 100 µg/mL (≈ 352 µM) | 50 µg/mL (≈ 176 µM) | 50 µg/mL (≈ 176 µM) | 25 µg/mL (≈ 87.9 µM) | 50 µg/mL (≈ 176 µM) |  |  |
| C/C(=C\Cc1cccc2nc3cccc(C(=O)O)c3nc12)CO | 100 µg/mL (≈ 324 µM) | 25 µg/mL (≈ 81.1 µM) | 25 µg/mL (≈ 81.1 µM) | 25 µg/mL (≈ 81.1 µM) | 50 µg/mL (≈ 162 µM) |  |  |
| CC(C)(O)/C=C/c1cccc2nc3cccc(C(=O)O)c3nc12 | 100 µg/mL (≈ 324 µM) | 25 µg/mL (≈ 81.1 µM) | 25 µg/mL (≈ 81.1 µM) | 25 µg/mL (≈ 81.1 µM) | 50 µg/mL (≈ 162 µM) |  |  |
| O=C(O)c1cn(C2CC2)c2cc(N3CCNCC3)c(F)cc2c1=O [CIPROFLOXACIN] | 12.5 µg/mL (≈ 37.7 µM) | 0.1 µg/mL (≈ 0.302 µM) | 0.1 µg/mL (≈ 0.302 µM) | 0.1 µg/mL (≈ 0.302 µM) | 0.78 µg/mL (≈ 2.35 µM) |  |  |
| CC(C)/N=c1\cc2n(-c3ccc(Cl)cc3)c3ccccc3nc-2cc1Nc1ccc(Cl)cc1 [CLOFAZIMINE] |  |  |  |  |  | 0.12 µg/mL (≈ 0.253 µM) | 0.12 µg/mL (≈ 0.253 µM) |
| O=C(O)c1cccc2nc3ccccc3nc12 [PHENAZINE-1-CARBOXYLIC ACID] | 100 µg/mL (≈ 446 µM) | 50 µg/mL (≈ 223 µM) | 50 µg/mL (≈ 223 µM) | 25 µg/mL (≈ 111 µM) | 50 µg/mL (≈ 223 µM) |  |  |
